# EWS-Fli block = EWS/Fli transcriptional activity inhibition; inhibition, % at 12.6 µM; AID 651661; actives 0.67% (n = 350,000); A673 NR0B1-luciferase reporter, viability-normalised;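 active = mean inhibition of at least 50% after viability correction, with every replicate also passing that limit; inconclusive = mean reaches 50% but only one of two replicates passes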;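 note: firefly luciferase signal divided by Alamar Blue viability fluorescence both relative to DMSO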
# AF4-AF9 inh = blocks AF4 peptide binding to human AF9; P42568; AlphaScreen, biotin-AF4 peptide binding to FLAG-AF9; inhibition, % at 10 µM; actives 0.47% (n = 350,000); AID 651704;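 active = every replicate reaching a set inhibition limit, whatever the replicate mean, cut at about 25% in these data; inconclusive = mean inhibition reaches that limit but some replicates miss it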;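 note: 0% = plate neutral control median and 100% = total signal loss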
# Target sequence (P42568 whole entry, looked up): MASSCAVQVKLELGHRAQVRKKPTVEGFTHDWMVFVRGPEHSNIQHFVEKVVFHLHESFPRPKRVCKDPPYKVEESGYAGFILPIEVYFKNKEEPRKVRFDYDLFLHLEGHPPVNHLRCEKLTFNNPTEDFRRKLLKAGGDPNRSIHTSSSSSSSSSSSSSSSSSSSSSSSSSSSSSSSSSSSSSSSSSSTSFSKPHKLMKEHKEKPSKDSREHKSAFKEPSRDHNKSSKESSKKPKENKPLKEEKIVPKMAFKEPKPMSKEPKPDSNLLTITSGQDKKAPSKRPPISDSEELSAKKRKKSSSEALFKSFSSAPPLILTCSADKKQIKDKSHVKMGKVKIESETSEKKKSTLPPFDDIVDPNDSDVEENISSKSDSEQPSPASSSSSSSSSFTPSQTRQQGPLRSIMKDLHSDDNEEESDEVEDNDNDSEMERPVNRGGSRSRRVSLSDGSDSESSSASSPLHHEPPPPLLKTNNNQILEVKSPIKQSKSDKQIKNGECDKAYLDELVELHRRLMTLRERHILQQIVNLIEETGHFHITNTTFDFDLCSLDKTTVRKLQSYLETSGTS
# PAX8 reporter = PAX8 transcriptional activity inhibition | RMG-I TPO-luciferase reporter, SteadyGlo, 24 h | inhibition, % at 12.6 µM | actives 1.2% (n = 360,000) | AID 652154;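 active = mean replicate inhibition at least 60% with every replicate also reaching 60%; inconclusive = only one of the two criteria is met; inactive = mean below 60% and not all replicates reaching 60%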;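 note: luciferase light reporting Pax8 driven TPO promoter activity; plate controls were median of neutral control wells for no effect and mitoxantrone controls for full effect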
# N-glyco inh = blocks N-linked glycosylation in D54 reporter cells. reporter increase, % at 12.5 µM. D54 ERlucT glycosylation luciferase reporter, 24 h; percent of 100 nM tunicamycin response. actives 0.23% (n = 360,000);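 active = mean luciferase reporter signal, scaled so untreated is 0 and the glycosylation-blocking control 100, at or above a set limit in every replicate; inconclusive = mean reaches the limit but not every replicate does; inactive = mean below the limit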;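 note: luciferase carries N-glycosylation sites so blocking glycosylation raises the light; 0% = median of neutral control wells and 100% = median of 100 nM tunicamycin wells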
# FN deposition inh = fibronectin deposition inhibition; AID 743247; actives 0.086% (n = 350,000); inhibition, % at 12.6 µM; AH1F fibroblasts, Alexa488-fibronectin deposition fluorescence, overnight;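 active = mean inhibition across replicates of 30% or more, regardless of how many single replicates reach that level; inconclusive = mean under 30% yet at least half of replicates reach 30%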;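 note: positive control wells lacked labelled fibronectin entirely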
#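 Material: AH1F fibroblasts assembling fluorescent fibronectin matrix; amount: 10000 AH1F cells/well; medium: DMEM, 2% serum; reagent: Alexa488-fibronectin, 24 nM final in well; dosing: single compound dose, delivered by pin transfer; incubation: 1 h adhesion, overnight exposure; detection: fluorescence after three HBSS washes, excitation 485 nm, emission 525 nm; measure: fibronectin deposition inhibition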
# HIV Env fusion = HIV envelope-mediated fusion inhibition | actives 1.1% (n = 360,000) | inhibition, % at 12.3 µM | HeLa-JRFL Env/CEM21 cell fusion, luciferase;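 active = mean replicate inhibition score of at least 50 and every replicate individually at or above 50; inconclusive = only one of the two criteria met; inactive = mean below 50 and not all replicates reaching 50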;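 note: 0% = plate neutral controls and 100% = maraviroc near 300 nM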
# An asterisk follows results filed as active; ? = inconclusive; . = no result shown; [ ] = remark or other dose. Hits are enriched below; roughly 2.5% of the tested compounds scored in any of these assays.
SMILES,EWS-Fli block,AF4-AF9 inh,PAX8 reporter,N-glyco inh,FN deposition inh,HIV Env fusion
C[C@@H]1CN([C@@H](C)CO)C(=O)c2cccc(NS(=O)(=O)c3cn(C)cn3)c2O[C@H]1CN(C)Cc1ccc(C(F)(F)F)cc1,-8,-2,-10,.,.,-7[16.7 µM]
C[C@@H]1CCCCO[C@@H](CN(C)C(=O)NC2CCCCC2)[C@@H](C)CN([C@@H](C)CO)C(=O)c2cc(NC(=O)Nc3ccc(C(F)(F)F)cc3)ccc2O1,4,-1,74*,.,.,-5[16.7 µM]
Cc1cccc(-n2c3nc(=O)[nH]c(=O)c-3cc3cc([N+](=O)[O-])ccc32)c1,17,-12,7,19,-8,-10
CCOC(=O)CSc1nc2ccccc2c(=O)n1CC1COc2ccccc2O1 (stereo not given),.,.,.,-1,-2,65*
COc1ccc(CNC(=O)Cc2nn(C)c(=O)c3ccccc23)cc1,.,.,.,-3,.,.
O=C(CC1CC1)N1CC(=O)N2[C@H](CO)[C@@H](c3ccc(-c4ccccc4)cc3)[C@@H]2C1,-4,-9,20,.,.,.
COc1ccc(S(=O)(=O)N(C)C[C@@H]2OCCCC[C@H](C)Oc3ccc(NC(=O)Nc4ccc(F)cc4)cc3C(=O)N([C@H](C)CO)C[C@H]2C)cc1,19,2,67*,.,8,21[16.7 µM]
CC(C)(C)[S@@](=O)N1Cc2cc(C(=O)NCc3ccccc3F)nc(-c3cccc(-c4cncnc4)c3)c2[C@H]1CCO,-8,4,15,.,31*,4[16.7 µM]
CCCC(=O)Nc1ccc2c(c1)C(=O)N(C)C[C@H](OC)[C@H](C)CN(Cc1cncnc1)[C@@H](C)CO2,-4,0,0,.,11,36[16.7 µM]
C[C@H]1CN([C@@H](C)CO)S(=O)(=O)c2ccc(C3=CCCC3)cc2O[C@H]1CN(C)C(=O)C1CCCCC1,10,4,.,.,.,8[16.7 µM]
CCN(CC)S(=O)(=O)c1ccc(N2CCCC2)c(NC(=O)Cc2c(F)cccc2Cl)c1,1,-2,-17,2,5,57*
COc1ccccc1Nc1c2ccccc2nc2ccccc12,19,23,15,3,9,57*
COc1ccc(/C=C2\CC/C(=C\c3ccc(OC)c(OC)c3)C2=O)cc1OC,-23,20,9,?,6,-5
O=C(C[C@H]1CC[C@H]2[C@@H](COC[C@@H](O)CN2Cc2nccs2)O1)NCc1ccc(Oc2ccccc2)cc1,.,-1,.,.,1,.
COc1ccc(Cl)cc1CC1(C)C(=O)Nc2ccc(-c3ccccc3OC)cc21 (stereo not given),5,-5,-4,-6,-1,92*
C[C@H](CO)N1C[C@H](C)[C@@H](CN(C)Cc2ccc(Oc3ccccc3)cc2)Oc2ccc(NC(=O)CCCN(C)C)cc2CC1=O,-3,?,-15,.,.,-10[16.7 µM]
Cc1ccc2cc3cc(C(=O)NCCN4CCOCC4)oc3nc2c1,.,.,.,0,8,59*
OCc1ccc(O)c2ncccc12,.,.,.,-12,.,.
Cc1ccc(S(=O)(=O)Nc2ccc3c(c2)CC(=O)N([C@@H](C)CO)C[C@@H](C)[C@H](CN(C)S(=O)(=O)c2ccc(Cl)cc2)O3)cc1,11,.,4,.,.,-11[16.7 µM]
COc1ccc(-c2cc([N+](=O)[O-])ccc2OCC(=O)N(C)CC(=O)Nc2ccc(C)cc2)cc1,13,0,47,2,-2,104*
C=CCN(Cc1ccc(OC)c(OC)c1)C(=O)c1cc2cc(F)ccc2[nH]1,12,0,11,-3,10,76*
Cc1cc2c3c(c1)C1(SCC(=O)N1c1ccc(F)cc1)C(=O)N3C(C)(C)CC2C (stereo not given),.,.,.,-7,-7,69*
O=c1c2c(nc3c(-c4ccc(Cl)cc4)c[nH]n13)CCCC2,.,.,45,2,3,62*
COc1ccccc1NC(=O)N[C@@H]1C=C[C@H](CC(=O)NCc2ccc(Cl)c(Cl)c2)O[C@@H]1CO,0,1,9,.,4,74*[16.7 µM]
O=C1C=C(NCc2ccccc2)c2ccccc2C1=O,44,0,77*,-16,-11,37
SMILES,EWS-Fli block,AF4-AF9 inh,PAX8 reporter,N-glyco inh,FN deposition inh,HIV Env fusion
COc1ccccc1S(=O)(=O)Nc1ccc2c(c1)C(=O)N(C)C[C@@H](OC)[C@@H](C)CN[C@H](C)CO2,2,-2,-9,.,-15,-19[16.7 µM]
COc1cc2c(c(OC)c1OC)-c1ccc(OC)c(=O)cc1C(NC(=O)c1ccccc1)CC2 (stereo not given),?,0,70*,11,-17,-65
CO[C@H]1CN(C)C(=O)c2cc(NC(=O)C3CC3)ccc2OC[C@H](C)N(Cc2cccc(F)c2)C[C@H]1C,7,5,32,.,-8,.
COc1ccc(S(=O)(=O)Nc2ccc3c(c2)C(=O)N([C@H](C)CO)C[C@@H](C)[C@H](CN(C)Cc2ccc(Cl)c(Cl)c2)OCCCC[C@@H](C)O3)cc1,20,.,66*,.,.,19[16.7 µM]
Cc1ccc(NC(=O)c2sc(N)nc2-c2ccc([N+](=O)[O-])cc2)c(C)c1,8,30*,10,11,2,2
COCC(=O)Nc1ccc2c(c1)OC[C@@H](C)N(Cc1cccc(F)c1)C[C@@H](C)[C@H](OC)CN(C)C2=O,0,6,.,.,15,9[16.7 µM]
c1csc(CNc2ncnc3sccc23)c1,.,.,.,-4,-6,80*
c1ccc2c(c1)CCN(c1ncnc3c1[nH]c1ccccc13)C2,.,.,.,-6,-5,87*
CO[C@H]1CC[C@@H]2CCN(C)C(=O)[C@H](C)[C@H](OC)CN(C)C(=O)c3cccc(C#N)c3OC[C@@H]1O2,-4,-2,-7,.,-7,-8[16.7 µM]
c1ccc(C2=Nn3c(nnc3-c3cccnc3)SC2)cc1,.,.,.,3,11,-6
COc1ccc(S(=O)(=O)Nc2ccc3c(c2)C(=O)N([C@H](C)CO)C[C@@H](C)[C@H](CN(C)CC2CCCCC2)OCCCC[C@@H](C)O3)cc1,5,.,19,.,.,-63[16.7 µM]
CC1(Cc2ccc(Cl)cc2)C(=O)Nc2ccc(-c3cccnc3)cc21 (stereo not given),-5,0,-25,-12,20,69*
COc1ccc([N+](=O)[O-])cc1NS(=O)(=O)c1ccc(C(=O)N2CCCC2)cc1,-3,0,-22,-1,34*,5
C[C@H]1CCCCO[C@H](CN(C)C(=O)NC2CCCCC2)[C@@H](C)CN([C@@H](C)CO)C(=O)c2cc(NC(=O)Nc3ccc(C(F)(F)F)cc3)ccc2O1,3,1,87*,.,.,40[16.7 µM]
C[C@@H]1CCCCO[C@@H](CN(C)Cc2ccc(Cl)c(Cl)c2)[C@H](C)CN([C@@H](C)CO)C(=O)c2cc(NC(=O)NC3CCCCC3)ccc2O1,4,4,68*,.,.,22[16.7 µM]
Cc1cccn2c(=O)c3cc(C(=O)N4CCCCC4)sc3nc12,.,-3,27,34*,11,-12
CN(c1ncnc(N)c1[N+](=O)[O-])C1CCCCC1,-27,-1,-49,-13,3,44
COc1ccccc1NC(=O)N[C@@H]1CC[C@@H](CC(=O)N[C@@H](C)c2ccccc2)O[C@@H]1CO,5,-1,-2,.,2,-1[16.7 µM]
CCC(=O)Nc1ccc2c(c1)C(=O)N(C)C[C@@H](OC)[C@H](C)CN(Cc1ccccc1F)[C@@H](C)CO2,-1,30*,3,.,0,.
C[C@H](CO)N1C[C@H](C)[C@@H](CN(C)C(=O)c2ccc3c(c2)OCO3)Oc2ncc(C#Cc3ccccc3F)cc2C1=O,10,5,.,.,3,-2[16.7 µM]
